{"source": "ChEMBL document CHEMBL4334471", "about": "“Discovery of 1,8-disubstituted-[1,2,3]triazolo[4,5-c]quinoline derivatives as a new class of Hippo signaling pathway inhibitors” (Bioorg Med Chem Lett, 2019)", "key": {"[1]": {"target": "Tyrosine-protein kinase ABL1 (Homo sapiens) (UniProt P00519)", "assay": "Inhibition of human ABL1 (27 to end residues) at 10 uM using EAIYAAPFAKKK as substrate incubated for 40 mins in presence of [gamma-33ATP] by scintillation counting based radiometry assay relative to control", "set-up": "scale not given: the % may be the effect or the level left"}, "[2]": {"target": "ALK tyrosine kinase receptor (Homo sapiens) (UniProt Q9UM73)", "assay": "Inhibition of human ALK (1058 to end residues) assessed as residual activity at 10 uM using KKKSPGEYVNIEFG as substrate incubated for 40 mins in presence of [gamma-33ATP] by scintillation counting based radiometry assay relative to control"}, "[3]": {"system": "Serine/threonine-protein kinase B-raf (Homo sapiens), P15056 [V600E]", "sequence (P15056 whole entry V600E)": "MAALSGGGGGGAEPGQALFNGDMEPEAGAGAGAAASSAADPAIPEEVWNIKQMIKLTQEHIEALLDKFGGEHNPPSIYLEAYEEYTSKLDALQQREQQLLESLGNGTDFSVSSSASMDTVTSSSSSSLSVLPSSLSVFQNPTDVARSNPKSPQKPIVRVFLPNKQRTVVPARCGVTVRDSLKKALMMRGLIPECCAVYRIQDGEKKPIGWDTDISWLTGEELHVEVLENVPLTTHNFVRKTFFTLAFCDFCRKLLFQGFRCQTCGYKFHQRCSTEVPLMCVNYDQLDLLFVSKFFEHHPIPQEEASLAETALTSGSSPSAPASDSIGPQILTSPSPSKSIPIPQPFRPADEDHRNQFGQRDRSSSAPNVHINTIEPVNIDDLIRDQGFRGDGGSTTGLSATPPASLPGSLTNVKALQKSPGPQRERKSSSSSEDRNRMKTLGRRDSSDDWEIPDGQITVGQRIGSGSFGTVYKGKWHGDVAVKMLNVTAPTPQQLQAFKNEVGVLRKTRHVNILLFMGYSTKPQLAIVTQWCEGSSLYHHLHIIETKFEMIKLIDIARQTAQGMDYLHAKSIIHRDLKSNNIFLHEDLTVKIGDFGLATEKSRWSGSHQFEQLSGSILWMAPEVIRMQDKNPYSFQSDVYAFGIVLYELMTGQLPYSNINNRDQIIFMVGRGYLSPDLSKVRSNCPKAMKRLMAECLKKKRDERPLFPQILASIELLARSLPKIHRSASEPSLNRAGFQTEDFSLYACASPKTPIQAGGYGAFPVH", "assay": "Inhibition of recombinant full length human B-Raf V599E mutant (416 to end residues) assessed as residual activity at 10 uM using myelin basic protein as substrate incubated for 40 mins in presence of [gamma-33ATP] by scintillation counting based radiometry assay relative to control"}, "[4]": {"target": "Cyclin-dependent kinase-like 4 (Homo sapiens) (UniProt Q5MAI5)", "assay": "Inhibition of recombinant full length human CDKL4 assessed as residual activity at 10 uM in presence of [gamma-33ATP] by scintillation counting based radiometry assay relative to control"}, "[5]": {"target": "Serine/threonine-protein kinase DCLK3 (Homo sapiens) (UniProt Q9C098)", "sequence (Q9C098 whole entry)": "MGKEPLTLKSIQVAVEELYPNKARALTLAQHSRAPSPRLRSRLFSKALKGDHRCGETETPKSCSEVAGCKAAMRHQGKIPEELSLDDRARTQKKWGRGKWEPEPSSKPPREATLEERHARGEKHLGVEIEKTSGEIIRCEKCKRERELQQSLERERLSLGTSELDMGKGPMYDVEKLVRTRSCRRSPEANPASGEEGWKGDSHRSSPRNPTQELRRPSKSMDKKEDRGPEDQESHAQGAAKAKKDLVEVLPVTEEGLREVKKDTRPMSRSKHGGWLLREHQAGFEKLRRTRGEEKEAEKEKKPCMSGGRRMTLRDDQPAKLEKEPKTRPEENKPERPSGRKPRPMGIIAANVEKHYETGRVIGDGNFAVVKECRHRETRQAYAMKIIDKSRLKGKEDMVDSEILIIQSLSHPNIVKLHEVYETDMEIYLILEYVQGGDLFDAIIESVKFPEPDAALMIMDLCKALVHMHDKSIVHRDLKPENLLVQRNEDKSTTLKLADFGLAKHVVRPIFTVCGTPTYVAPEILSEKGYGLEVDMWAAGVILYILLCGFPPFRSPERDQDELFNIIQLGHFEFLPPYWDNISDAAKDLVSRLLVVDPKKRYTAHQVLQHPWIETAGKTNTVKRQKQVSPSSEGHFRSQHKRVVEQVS", "assay": "Inhibition of recombinant human DCAMKL3 (345 to end residues) assessed as residual activity at 10 uM using KKLNRTLSFAEPG as substrate at 40 mins in presence of [gamma-33ATP] by scintillation counting based radiometry assay relative to control"}, "[6]": {"target": "Dual specificity tyrosine-phosphorylation-regulated kinase 1A (Homo sapiens) (UniProt Q13627)", "assay": "Inhibition of recombinant human DYRK1A assessed as residual activity at 10 uM using RRRFRPASPLRGPP as substrate at 40 mins in presence of [gamma-33ATP] by scintillation counting based radiometry assay relative to control"}, "[7]": {"target": "Dual specificity tyrosine-phosphorylation-regulated kinase 3 (Homo sapiens) (UniProt O43781)", "sequence (O43781 whole entry)": "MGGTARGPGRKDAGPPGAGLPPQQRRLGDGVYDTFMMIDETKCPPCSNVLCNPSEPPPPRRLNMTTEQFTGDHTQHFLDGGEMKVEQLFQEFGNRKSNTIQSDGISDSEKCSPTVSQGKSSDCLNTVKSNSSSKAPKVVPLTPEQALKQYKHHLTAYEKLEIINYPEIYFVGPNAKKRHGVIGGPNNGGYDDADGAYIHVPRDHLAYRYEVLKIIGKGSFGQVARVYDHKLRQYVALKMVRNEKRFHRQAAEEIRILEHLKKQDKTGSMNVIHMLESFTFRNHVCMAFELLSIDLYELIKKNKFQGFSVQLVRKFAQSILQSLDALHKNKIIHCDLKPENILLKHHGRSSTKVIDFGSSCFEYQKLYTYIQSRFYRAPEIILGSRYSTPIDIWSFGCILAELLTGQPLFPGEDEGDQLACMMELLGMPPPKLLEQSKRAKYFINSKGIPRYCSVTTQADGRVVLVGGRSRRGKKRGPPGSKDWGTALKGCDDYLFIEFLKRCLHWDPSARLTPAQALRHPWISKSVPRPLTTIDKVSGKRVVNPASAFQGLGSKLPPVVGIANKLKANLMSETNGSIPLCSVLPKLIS", "assay": "Inhibition of recombinant human DYRK3 assessed as residual activity at 10 uM using RRRFRPASPLRGPP as substrate at 40 mins in presence of [gamma-33ATP] by scintillation counting based radiometry assay relative to control"}, "[8]": {"target": "Mitogen-activated protein kinase kinase kinase kinase 2 (Homo sapiens) (UniProt Q12851)", "assay": "Inhibition of recombinant human GCK (1 to 473 residues) assessed as residual activity at 10 uM using myelin basic protein as substrate at 40 mins in presence of [gamma-33ATP] by scintillation counting based radiometry assay relative to control"}, "[9]": {"target": "Rhodopsin kinase GRK7 (Homo sapiens) (UniProt Q8WTQ7)", "assay": "Inhibition of recombinant full length human GRK7 assessed as residual activity at 10 uM using casein as substrate at 40 mins in presence of [gamma-33ATP] by scintillation counting based radiometry assay relative to control"}, "[10]": {"target": "Homeodomain-interacting protein kinase 3 (Homo sapiens) (UniProt Q9H422)", "sequence (Q9H422 whole entry, looked up, the tested form may be a part)": "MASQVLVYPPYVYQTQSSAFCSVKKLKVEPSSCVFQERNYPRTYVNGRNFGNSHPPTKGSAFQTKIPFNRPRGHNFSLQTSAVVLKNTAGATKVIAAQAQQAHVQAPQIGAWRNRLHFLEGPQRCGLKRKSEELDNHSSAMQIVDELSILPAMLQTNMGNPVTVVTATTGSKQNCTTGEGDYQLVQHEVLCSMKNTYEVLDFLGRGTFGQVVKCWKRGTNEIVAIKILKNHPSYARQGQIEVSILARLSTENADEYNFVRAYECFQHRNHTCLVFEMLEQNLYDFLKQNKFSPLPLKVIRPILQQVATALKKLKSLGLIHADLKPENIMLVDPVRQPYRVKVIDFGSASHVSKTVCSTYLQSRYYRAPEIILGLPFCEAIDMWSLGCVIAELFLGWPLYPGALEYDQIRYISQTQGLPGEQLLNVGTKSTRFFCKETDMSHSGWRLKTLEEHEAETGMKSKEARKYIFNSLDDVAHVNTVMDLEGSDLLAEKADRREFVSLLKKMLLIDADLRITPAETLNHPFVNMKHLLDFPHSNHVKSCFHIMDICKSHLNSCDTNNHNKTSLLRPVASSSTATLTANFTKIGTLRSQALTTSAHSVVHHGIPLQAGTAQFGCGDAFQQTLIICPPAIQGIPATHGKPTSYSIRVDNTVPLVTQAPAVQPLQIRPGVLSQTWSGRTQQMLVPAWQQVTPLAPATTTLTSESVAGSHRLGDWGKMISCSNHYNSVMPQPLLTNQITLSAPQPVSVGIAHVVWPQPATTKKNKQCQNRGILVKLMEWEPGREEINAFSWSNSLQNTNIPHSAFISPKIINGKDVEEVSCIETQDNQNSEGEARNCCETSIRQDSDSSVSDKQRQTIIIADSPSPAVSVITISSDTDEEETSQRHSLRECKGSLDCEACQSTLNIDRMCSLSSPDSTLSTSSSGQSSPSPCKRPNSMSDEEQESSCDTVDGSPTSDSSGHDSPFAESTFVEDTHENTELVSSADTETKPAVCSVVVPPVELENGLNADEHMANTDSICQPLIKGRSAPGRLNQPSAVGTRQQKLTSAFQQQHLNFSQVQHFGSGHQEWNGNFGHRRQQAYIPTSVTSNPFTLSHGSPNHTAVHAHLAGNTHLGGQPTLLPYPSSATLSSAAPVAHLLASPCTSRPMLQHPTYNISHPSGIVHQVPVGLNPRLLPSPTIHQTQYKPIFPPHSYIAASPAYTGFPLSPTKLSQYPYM", "assay": "Inhibition of human HIPK3 (161 to 562 residues) assessed as residual activity at 10 uM using myelin basic protein as substrate after 40 mins by [gamma-33ATP] radiometric assay relative to control"}, "[11]": {"target": "Tyrosine-protein kinase JAK1 (Homo sapiens) (UniProt P23458)", "assay": "Inhibition of human JAK1 (866 to end residues) assessed as residual activity at 10 uM using GEEPLYWSFPAKKK as substrate after 40 mins by [gamma-33ATP] radiometric assay relative to control"}, "[12]": {"target": "MAP kinase-activated protein kinase 3 (Homo sapiens) (UniProt Q16644)", "assay": "Inhibition of recombinant human MAPKAPK3 (2 to end residues) assessed as residual activity at 10 uM using KKLNRTLSVA as substrate incubated for 40 mins in presence of [gamma-33ATP by scintillation counting based radiometry assay relative to control"}, "[13]": {"system": "Hepatocyte growth factor receptor (Homo sapiens), P08581 [M1250T]", "assay": "Inhibition of recombinant human MET A1209G/V1290L/M1268T mutant (974 to end residues) assessed as residual activity at 10 uM using KKKGQEEEYVFIE as substrate incubated for 40 mins in presence of [gamma-33ATP by scintillation counting based radiometry assay relative to control"}, "[14]": {"target": "Serine/threonine-protein kinase 4 (Homo sapiens) (UniProt Q13043)", "sequence (Q13043 whole entry)": "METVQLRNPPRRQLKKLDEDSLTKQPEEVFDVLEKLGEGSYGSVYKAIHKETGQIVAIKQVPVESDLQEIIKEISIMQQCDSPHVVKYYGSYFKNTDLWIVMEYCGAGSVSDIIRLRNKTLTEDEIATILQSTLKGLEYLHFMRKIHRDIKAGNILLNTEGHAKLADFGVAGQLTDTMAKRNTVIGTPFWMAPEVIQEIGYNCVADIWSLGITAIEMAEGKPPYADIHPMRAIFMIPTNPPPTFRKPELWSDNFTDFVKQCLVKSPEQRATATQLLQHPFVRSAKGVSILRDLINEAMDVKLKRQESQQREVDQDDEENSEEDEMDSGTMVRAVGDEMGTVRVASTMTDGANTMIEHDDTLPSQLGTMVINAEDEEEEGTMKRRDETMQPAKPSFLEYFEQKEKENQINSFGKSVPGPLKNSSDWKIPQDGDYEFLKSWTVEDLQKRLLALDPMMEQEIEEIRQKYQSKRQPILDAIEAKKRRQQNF", "assay": "Inhibition of recombinant full-length human MST1 assessed as residual activity at 10 uM using KKSRGDYMTMQIG as substrate measured after 40 mins in presence of [gamma33P]ATP by scintillation counting based radiometry assay relative to control", "procedure,_shortened": "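Outsourced kinase profiling of MST1 by a commercial service (Eurofins); activity reported as mean ± SEM of 2 replicates.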"}, "[15]": {"target": "[Pyruvate dehydrogenase (acetyl-transferring)] kinase isozyme 4, mitochondrial (Homo sapiens) (UniProt Q16654)", "assay": "Inhibition of recombinant human full length PDHK4 assessed as residual activity at 10 uM using KKKYHGHSMSDPGVSYRT as substrate incubated for 40 mins in presence of [gamma33P]ATP by scintillation counting based radiometry assay relative to control"}, "[16]": {"system": "Protein kinase C eta type (Homo sapiens), P24723 [UNDEFINED MUTATION]", "assay": "Inhibition of recombinant human PKCeta V108L/G109R/L392Q mutant (2 to end residues) assessed as residual activity at 10 uM using ERMRPRKRQGSVRRRV as substrate incubated for 40 mins in presence of [gamma33P]ATP by scintillation counting based radiometry assay relative to control"}, "[17]": {"target": "Protein-tyrosine kinase 2-beta (Homo sapiens) (UniProt Q14289)", "assay": "Inhibition of recombinant human full length PYK2 assessed as residual activity at 10 uM using poly(Glu, Tyr) 4:1 as substrate incubated for 40 mins in presence of [gamma33P]ATP by scintillation counting based radiometry assay relative to control"}, "[18]": {"system": "SNF-related serine/threonine-protein kinase (Homo sapiens), Q9NRH2 [UNDEFINED MUTATION]", "assay": "Inhibition of human SNRK E97G/P116A mutant (65 to 409 residues) assessed as residual activity at 10 uM using KKLRRTLSFAEPG as substrate incubated for 40 mins in presence of [gamma33P]ATP by scintillation counting based radiometry assay relative to control"}, "[19]": {"system": "Angiopoietin-1 receptor (Homo sapiens), Q02763 [Q939H,Q940H]", "sequence (Q02763 whole entry Q939H/Q940H)": "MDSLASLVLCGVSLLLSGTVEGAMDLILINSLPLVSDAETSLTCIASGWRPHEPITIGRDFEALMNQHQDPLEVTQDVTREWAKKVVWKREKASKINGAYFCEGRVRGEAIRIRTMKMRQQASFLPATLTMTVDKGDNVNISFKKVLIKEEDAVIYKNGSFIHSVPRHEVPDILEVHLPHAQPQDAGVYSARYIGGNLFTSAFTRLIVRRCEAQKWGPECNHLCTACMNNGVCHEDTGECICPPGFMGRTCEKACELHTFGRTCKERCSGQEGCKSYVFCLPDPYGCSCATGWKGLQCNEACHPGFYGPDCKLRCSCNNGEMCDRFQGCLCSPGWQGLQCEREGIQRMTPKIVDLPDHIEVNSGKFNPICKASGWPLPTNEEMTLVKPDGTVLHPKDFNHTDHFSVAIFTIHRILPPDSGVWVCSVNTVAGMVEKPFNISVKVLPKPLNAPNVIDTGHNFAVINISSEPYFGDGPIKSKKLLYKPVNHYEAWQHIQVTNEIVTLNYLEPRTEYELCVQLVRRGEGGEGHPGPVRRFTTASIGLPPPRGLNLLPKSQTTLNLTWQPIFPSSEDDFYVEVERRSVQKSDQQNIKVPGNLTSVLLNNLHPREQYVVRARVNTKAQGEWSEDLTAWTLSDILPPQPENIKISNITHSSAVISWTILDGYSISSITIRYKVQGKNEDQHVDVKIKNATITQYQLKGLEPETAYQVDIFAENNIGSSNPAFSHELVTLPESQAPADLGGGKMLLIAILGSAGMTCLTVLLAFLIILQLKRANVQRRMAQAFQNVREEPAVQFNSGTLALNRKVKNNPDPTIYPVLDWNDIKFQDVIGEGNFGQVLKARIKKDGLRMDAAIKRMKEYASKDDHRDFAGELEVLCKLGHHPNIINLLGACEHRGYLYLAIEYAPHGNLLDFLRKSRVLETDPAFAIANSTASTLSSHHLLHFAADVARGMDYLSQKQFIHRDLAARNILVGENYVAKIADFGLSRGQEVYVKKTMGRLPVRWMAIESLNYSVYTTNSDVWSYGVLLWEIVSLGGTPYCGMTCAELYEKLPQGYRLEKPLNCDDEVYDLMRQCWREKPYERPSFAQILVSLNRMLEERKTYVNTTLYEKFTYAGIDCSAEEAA", "assay": "Inhibition of recombinant human TIE2 Q939H/Q940H mutant (771 to end residues) assessed as residual activity at 10 uM using EFPIYDFLPAKKK as substrate incubated for 40 mins in presence of [gamma33P]ATP by scintillation counting based radiometry assay relative to control"}, "[20]": {"system": "Angiopoietin-1 receptor (Homo sapiens), Q02763 [Q939H,Q940H,Y897S]", "sequence (Q02763 whole entry Y897S/Q939H/Q940H)": "as the sequence (Q02763 whole entry Q939H/Q940H) above, with Y897S counted along it", "assay": "Inhibition of recombinant human TIE2 Q939H/Q940H/Y897S mutant (771 to end residues) assessed as residual activity at 10 uM using EFPIYDFLPAKKK as substrate incubated for 40 mins in presence of [gamma33P]ATP by scintillation counting based radiometry assay relative to control"}}, "data": [{"compound": "C[C@@H](c1ccccc1)n1nnc2cnc3ccc(-c4cnc5[nH]ccc5c4)cc3c21", "values": [{"measurement": "Activity", "setting": "[1]", "value": -4, "unit": "%"}, {"measurement": "Activity", "setting": "[2]", "value": 28, "unit": "%"}, {"measurement": "Activity", "setting": "[3]", "value": 64, "unit": "%"}, {"measurement": "Activity", "setting": "[4]", "value": 96, "unit": "%"}, {"measurement": "Activity", "setting": "[5]", "value": 66, "unit": "%"}, {"measurement": "Activity", "setting": "[6]", "value": 63, "unit": "%"}, {"measurement": "Activity", "setting": "[7]", "value": 79, "unit": "%"}, {"measurement": "Activity", "setting": "[8]", "value": 75, "unit": "%"}, {"measurement": "Activity", "setting": "[9]", "value": 90, "unit": "%"}, {"measurement": "Activity", "setting": "[10]", "value": 75, "unit": "%"}, {"measurement": "Activity", "setting": "[11]", "value": 47, "unit": "%"}, {"measurement": "Activity", "setting": "[12]", "value": 76, "unit": "%"}, {"measurement": "Activity", "setting": "[13]", "value": 45, "unit": "%"}, {"measurement": "Activity", "setting": "[14]", "value": 73, "unit": "%"}, {"measurement": "Activity", "setting": "[15]", "value": 69, "unit": "%"}, {"measurement": "Activity", "setting": "[16]", "value": 82, "unit": "%"}, {"measurement": "Activity", "setting": "[17]", "value": 59, "unit": "%"}, {"measurement": "Activity", "setting": "[18]", "value": 76, "unit": "%"}, {"measurement": "Activity", "setting": "[19]", "value": 50, "unit": "%"}, {"measurement": "Activity", "setting": "[20]", "value": 81, "unit": "%"}]}]}
